According to ChEMBL document CHEMBL2034972, “Synthesis, biological evaluation, and structure-activity relationships of N-benzoyl-2-hydroxybenzamides as agents active against P. falciparum (K1 strain), Trypanosomes, and Leishmania” (J Med Chem, 2012):
In brackets after ≈: the same amount, converted by molar mass.

Columns and labels:
[1] = Plasma protein binding in human; format: ADME, cell-free; details: read-out: PPB (converted)
[2] = Selectivity index, ratio of IC50 for rat L6 cells to IC50 for chloroquine and pyrimethamine-resistant Plasmodium falciparum K1; format: toxicity, cell-based; details: read-out: Ratio IC50
Summary of the method: (§1)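 Selectivity index is calculated as the L6 myoblast IC50 divided by the IC50 against the respective parasite. Both IC50s are in µg/mL and are means of two independent determinations.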

Plasmodium falciparum = experiment: Antimalarial activity against chloroquine and pyrimethamine-resistant Plasmodium falciparum […] assessed as [3H]-hypoxanthine incorporation after 48 hrs by liquid scintillation counting; format: functional, organism-based
Summary of the method: (§2)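 In vitro screens of parasites and host cells: T. b. rhodesiense STIB900 trypomastigotes, T. cruzi Tulahuen C4 intracellular amastigotes, L. donovani MHOM-ET-67/L82 axenic amastigotes, P. falciparum K1 erythrocytic stage, and L6 rat skeletal myoblasts […] for toxicity. […] Values are means of two independent determinations.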

Leishmania donovani = experiment: Antileishmanial activity against axenic amastigote stage of Leishmania donovani […] after 72 hrs by alamar blue assay; format: functional, organism-based; details: MHOM/ET/67/L82, L6, 72 h
Summary of the method: (§3)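 In vitro screens of parasites and host cells: T. b. rhodesiense STIB900 trypomastigotes, T. cruzi Tulahuen C4 intracellular amastigotes, L. donovani MHOM-ET-67/L82 axenic amastigotes, P. falciparum K1 erythrocytic stage, and L6 rat skeletal myoblasts […] for toxicity. Values are means of two independent determinations.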

L6 = experiment: Cytotoxicity against rat L6 cells after 72 hrs by alamar blue assay; format: cell-based; details: L6, 72 h; summary of the method: as §2
[3] = Selectivity index, ratio of IC50 for rat L6 cells to IC50 for trypomastigotes of Trypanosoma brucei rhodesiense STIB 900; format: toxicity, cell-based; details: read-out: Ratio IC50; summary of the method: as §1
[4] = test system: Trypanosoma brucei rhodesiense; experiment: Antitrypanosomal activity against trypomastigotes of Trypanosoma brucei rhodesiense […] after 72 hrs by alamar blue assay; format: functional, organism-based; details: STIB 900, L6, 72 h; summary of the method: as §2
Trypanosoma cruzi = experiment: Antitrypanosomal activity against intracellular amastigote stage of Trypanosoma cruzi Tulahuen C2C4 infected in rat L6 cells after 96 hrs by spectrophotometric analysis; format: functional, organism-based; details: Tulahuen C2C4, L6, 96 h; summary of the method: as §3
[5] = Selectivity index, ratio of IC50 for rat L6 cells to IC50 for intracellular amastigote stage of Trypanosoma cruzi Tulahuen C2C4; format: toxicity, cell-based; details: read-out: Ratio IC50; summary of the method: as §1
[6] = Selectivity index, ratio of IC50 for rat L6 cells to IC50 for axenic amastigote stage of Leishmania donovani MHOM/ET/67/L82; format: toxicity, cell-based; details: read-out: Ratio IC50; summary of the method: as §1
[7] = Metabolic stability of the compound in human liver microsomes assessed as compound remaining after 60 mins in presence of NADPH; format: ADME, Microsome; details: read-out: Stability
CYP2C9 = CYP2C9 (Homo sapiens, UniProt P11712); experiment: Inhibition of CYP2C9 at 10 uM; format: ADME
Chain of CYP2C9 (P11712 whole entry): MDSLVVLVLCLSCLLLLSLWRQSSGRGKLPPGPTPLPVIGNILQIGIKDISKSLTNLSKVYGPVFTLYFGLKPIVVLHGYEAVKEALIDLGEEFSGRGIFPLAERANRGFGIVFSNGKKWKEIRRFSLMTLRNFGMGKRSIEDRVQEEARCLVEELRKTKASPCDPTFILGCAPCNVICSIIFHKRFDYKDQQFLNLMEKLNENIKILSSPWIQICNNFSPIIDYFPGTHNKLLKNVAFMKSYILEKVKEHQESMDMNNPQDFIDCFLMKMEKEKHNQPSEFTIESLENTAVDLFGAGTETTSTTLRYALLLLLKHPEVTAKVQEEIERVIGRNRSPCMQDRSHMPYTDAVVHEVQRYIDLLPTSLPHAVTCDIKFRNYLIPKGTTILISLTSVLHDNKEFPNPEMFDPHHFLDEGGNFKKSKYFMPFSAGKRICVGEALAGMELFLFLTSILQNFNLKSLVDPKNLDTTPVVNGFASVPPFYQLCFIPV

[8] = Metabolic stability of the compound in human liver microsomes assessed as compound remaining after 60 mins; format: ADME, Microsome; details: read-out: Stability
[9] = target: Voltage-gated inwardly rectifying potassium channel KCNH2 (Homo sapiens, UniProt Q12809); experiment: Inhibition of human Erg at 300 uM
Chain of Voltage-gated inwardly rectifying potassium channel KCNH2 (Q12809 whole entry): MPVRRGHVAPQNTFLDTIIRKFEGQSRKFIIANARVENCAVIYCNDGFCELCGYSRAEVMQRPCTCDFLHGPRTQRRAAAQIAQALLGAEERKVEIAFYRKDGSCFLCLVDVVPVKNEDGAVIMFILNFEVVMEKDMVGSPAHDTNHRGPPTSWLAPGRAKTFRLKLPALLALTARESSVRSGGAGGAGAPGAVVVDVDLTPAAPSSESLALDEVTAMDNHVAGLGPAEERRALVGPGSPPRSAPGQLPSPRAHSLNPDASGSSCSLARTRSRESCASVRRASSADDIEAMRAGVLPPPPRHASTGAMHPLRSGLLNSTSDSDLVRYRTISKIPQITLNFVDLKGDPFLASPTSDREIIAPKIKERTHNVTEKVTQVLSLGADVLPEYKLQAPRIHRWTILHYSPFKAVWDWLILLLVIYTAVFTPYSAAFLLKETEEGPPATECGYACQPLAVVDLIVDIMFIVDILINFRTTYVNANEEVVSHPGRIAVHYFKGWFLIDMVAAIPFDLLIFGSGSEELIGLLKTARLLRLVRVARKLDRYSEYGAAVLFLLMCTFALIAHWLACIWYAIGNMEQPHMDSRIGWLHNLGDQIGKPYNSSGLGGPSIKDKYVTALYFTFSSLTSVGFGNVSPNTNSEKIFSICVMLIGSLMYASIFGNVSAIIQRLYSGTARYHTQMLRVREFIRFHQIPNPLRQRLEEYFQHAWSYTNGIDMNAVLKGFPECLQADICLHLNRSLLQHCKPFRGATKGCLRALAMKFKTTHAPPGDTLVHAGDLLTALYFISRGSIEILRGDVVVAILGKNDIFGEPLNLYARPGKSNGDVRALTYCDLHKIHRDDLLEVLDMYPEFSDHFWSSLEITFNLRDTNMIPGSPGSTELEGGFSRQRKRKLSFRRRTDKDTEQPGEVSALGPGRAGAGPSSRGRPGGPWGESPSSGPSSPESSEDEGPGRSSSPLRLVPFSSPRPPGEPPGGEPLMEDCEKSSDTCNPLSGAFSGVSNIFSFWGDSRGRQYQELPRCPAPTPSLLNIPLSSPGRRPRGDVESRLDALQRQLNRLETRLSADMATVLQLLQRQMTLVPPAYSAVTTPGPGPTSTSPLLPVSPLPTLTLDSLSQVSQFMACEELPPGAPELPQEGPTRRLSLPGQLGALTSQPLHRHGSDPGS

CYP3A4 = CYP3A4 (Homo sapiens, UniProt P08684); experiment: Inhibition of CYP3A4 at 10 uM; format: ADME
Chain of CYP3A4 (P08684 whole entry): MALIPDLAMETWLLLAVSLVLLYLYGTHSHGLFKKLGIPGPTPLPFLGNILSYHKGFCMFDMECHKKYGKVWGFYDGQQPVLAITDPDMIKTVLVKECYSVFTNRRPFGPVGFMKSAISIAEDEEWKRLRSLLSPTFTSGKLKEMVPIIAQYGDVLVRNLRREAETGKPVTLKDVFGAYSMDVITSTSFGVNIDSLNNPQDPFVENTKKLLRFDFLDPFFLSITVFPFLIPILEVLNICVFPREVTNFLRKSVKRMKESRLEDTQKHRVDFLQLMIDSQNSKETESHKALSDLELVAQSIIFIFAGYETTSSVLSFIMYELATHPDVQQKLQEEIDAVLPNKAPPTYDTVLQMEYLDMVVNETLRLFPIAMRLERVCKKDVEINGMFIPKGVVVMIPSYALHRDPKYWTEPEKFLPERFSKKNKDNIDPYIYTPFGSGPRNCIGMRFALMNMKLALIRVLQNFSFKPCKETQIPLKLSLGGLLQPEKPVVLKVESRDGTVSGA

[10] = Aqueous solubility of the compound in phosphate based buffer at pH 4; format: physicochemical
[11] = Intrinsic clearance in human liver microsomes assessed per mg of protein; format: ADME, Microsome; details: read-out: CLH
CYP2D6 = CYP2D6 (Homo sapiens, UniProt P10635); experiment: Inhibition of CYP2D6 at 10 uM; format: ADME
Chain of CYP2D6 (P10635 whole entry): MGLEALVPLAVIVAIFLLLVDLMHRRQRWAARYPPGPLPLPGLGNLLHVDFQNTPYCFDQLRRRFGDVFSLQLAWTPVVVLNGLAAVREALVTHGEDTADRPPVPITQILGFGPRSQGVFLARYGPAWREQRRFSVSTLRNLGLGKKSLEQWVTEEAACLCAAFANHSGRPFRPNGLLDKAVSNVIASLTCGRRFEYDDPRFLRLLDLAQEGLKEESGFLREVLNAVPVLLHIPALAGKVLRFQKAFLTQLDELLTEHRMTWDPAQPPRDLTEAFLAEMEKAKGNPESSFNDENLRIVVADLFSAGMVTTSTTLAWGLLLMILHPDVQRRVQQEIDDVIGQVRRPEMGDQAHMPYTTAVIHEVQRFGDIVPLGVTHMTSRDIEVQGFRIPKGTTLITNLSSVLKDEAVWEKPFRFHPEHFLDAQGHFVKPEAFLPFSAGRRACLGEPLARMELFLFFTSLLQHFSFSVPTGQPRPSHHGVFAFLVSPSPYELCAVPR

[12] = Aqueous solubility of the compound in phosphate based buffer at pH 7.4; format: physicochemical

## OC(Cn1cncn1)(Cn1cncn1)c1ccc(F)cc1F [FLUCONAZOLE]
[1]
  fraction unbound: 0.763

## CN(C)c1ccc(C(=O)NC(=O)c2ccccc2O)cc1
[2]
  selectivity ratio: 110
Plasmodium falciparum
  IC50: 0.49 µg/mL (≈ 1.72 µM)
Leishmania donovani
  IC50: 18 µg/mL (≈ 63.3 µM)
L6
  IC50: 54 µg/mL (≈ 190 µM)
[3]
  selectivity ratio: 0.66
[4]
  IC50: 81 µg/mL (≈ 285 µM)
Trypanosoma cruzi
  IC50: 37 µg/mL (≈ 130 µM)
[5]
  selectivity ratio: 1.4
[6]
  selectivity ratio: 3

## O=C(NC(=O)c1ccccc1O)c1ccc(-c2ccccc2)cc1
[2]
  selectivity ratio: > 26
Plasmodium falciparum
  IC50: 3.9 µg/mL (≈ 12.3 µM)
Leishmania donovani
  IC50: 7.4 µg/mL (≈ 23.3 µM)
L6
  IC50: > 100 µg/mL
[3]
  selectivity ratio: > 1.2
[4]
  IC50: 87 µg/mL (≈ 274 µM)
Trypanosoma cruzi
  IC50: 7.7 µg/mL (≈ 24.3 µM)
[5]
  selectivity ratio: > 13
[6]
  selectivity ratio: > 14

## CC(C)c1ccc(C(=O)NC(=O)c2ccccc2O)cc1
[2]
  selectivity ratio: 12
Plasmodium falciparum
  IC50: 1.5 µg/mL (≈ 5.29 µM)
Leishmania donovani
  IC50: 1.3 µg/mL (≈ 4.59 µM)
L6
  IC50: 19 µg/mL (≈ 67.1 µM)
[3]
  selectivity ratio: 0.29
[4]
  IC50: 65 µg/mL (≈ 229 µM)
Trypanosoma cruzi
  IC50: 2 µg/mL (≈ 7.06 µM)
[5]
  selectivity ratio: 9.5
[6]
  selectivity ratio: 14

## CCc1ccc(C(=O)NC(=O)c2ccccc2O)cc1
Plasmodium falciparum
  IC50: 5.6 µg/mL (≈ 20.8 µM)
Leishmania donovani
  IC50: 7.4 µg/mL (≈ 27.5 µM)
[7]
  remaining at 1 h: 0.5%
CYP2C9
  inhibition at 10 µM: 71%
[8]
  remaining at 1 h: 53%
[9]
  inhibition (INH): Not Active
CYP3A4
  inhibition at 10 µM: 71%
L6
  IC50: 70 µg/mL (≈ 260 µM)
[10]
  solubility: 2.76 µM (≈ 0.743 µg/mL)
[11]
  microsomal CLint: 282 µL/min/mg
CYP2D6
  inhibition at 10 µM: 71%
[12]
  solubility: 50.8 µM (≈ 13.7 µg/mL)
[4]
  IC50: 81 µg/mL (≈ 301 µM)
Trypanosoma cruzi
  IC50: 4.8 µg/mL (≈ 17.8 µM)
[1]
  fraction unbound: 0.001

## COc1cc(C(=O)NC(=O)c2ccccc2O)cc(OC)c1OC
[2]
  selectivity ratio: 26
Plasmodium falciparum
  IC50: 0.78 µg/mL (≈ 2.35 µM)
Leishmania donovani
  IC50: 3.2 µg/mL (≈ 9.66 µM)
L6
  IC50: 21 µg/mL (≈ 63.4 µM)
[3]
  selectivity ratio: 0.26
[4]
  IC50: 79 µg/mL (≈ 238 µM)
Trypanosoma cruzi
  IC50: 40 µg/mL (≈ 121 µM)
[5]
  selectivity ratio: 0.51
[6]
  selectivity ratio: 6.5

## CCc1ccc(NC(=O)CC(=O)Nc2ccccc2O)cc1
[2]
  selectivity ratio: 1.3
Plasmodium falciparum
  IC50: 12 µg/mL (≈ 40.2 µM)
Leishmania donovani
  IC50: 13 µg/mL (≈ 43.6 µM)
L6
  IC50: 16 µg/mL (≈ 53.6 µM)
[3]
  selectivity ratio: 0.44
[4]
  IC50: 35 µg/mL (≈ 117 µM)
Trypanosoma cruzi
  IC50: 20 µg/mL (≈ 67 µM)
[5]
  selectivity ratio: 0.76
[6]
  selectivity ratio: 1.2

## O=C(NC(=O)C1CCCCC1)c1ccccc1O
[2]
  selectivity ratio: 4.4
Plasmodium falciparum
  IC50: 13 µg/mL (≈ 52.6 µM)
Leishmania donovani
  IC50: 6 µg/mL (≈ 24.3 µM)
L6
  IC50: 55 µg/mL (≈ 222 µM)
[3]
  selectivity ratio: < 0.55
[4]
  IC50: > 100 µg/mL
Trypanosoma cruzi
  IC50: 16 µg/mL (≈ 64.7 µM)
[5]
  selectivity ratio: 3.4
[6]
  selectivity ratio: 9.2

## CCc1ccc(C(=O)N(C)C(=O)c2ccccc2O)cc1
[2]
  selectivity ratio: 0.33
Plasmodium falciparum
  IC50: 28 µg/mL (≈ 98.8 µM)
Leishmania donovani
  IC50: 9.1 µg/mL (≈ 32.1 µM)
L6
  IC50: 9.4 µg/mL (≈ 33.2 µM)
[3]
  selectivity ratio: < 0.094
[4]
  IC50: > 100 µg/mL
Trypanosoma cruzi
  IC50: 29 µg/mL (≈ 102 µM)
[5]
  selectivity ratio: 0.33
[6]
  selectivity ratio: 1

## O=C(NC(=O)c1ccccc1O)c1ccccc1O
[2]
  selectivity ratio: 36
Plasmodium falciparum
  IC50: 1.1 µg/mL (≈ 4.28 µM)
Leishmania donovani
  IC50: 1.9 µg/mL (≈ 7.39 µM)
L6
  IC50: 39 µg/mL (≈ 152 µM)
[3]
  selectivity ratio: 0.63
[4]
  IC50: 62 µg/mL (≈ 241 µM)
Trypanosoma cruzi
  IC50: 14 µg/mL (≈ 54.4 µM)
[5]
  selectivity ratio: 2.8
[6]
  selectivity ratio: 21
